From PubChem BioAssay AID623967 (Broad Institute, 2012) come the findings set out here.

Several values for one entry are separate records, joined by “and”; a condition that tells them apart may be missing. Identical values can stand only once. Activity calls are given as the source filed them.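 How the source made its calls: active means compounds whose fitted dose for half their peak growth loss is at most twice the top usable dose; inconclusive means flat curve with moderate growth loss, or a poor fit; inactive means the rest.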

As usually defined, the AC50 is the concentration giving half of the maximal activity seen.

Tested on in one test: not listed separately
Briefly: antifungal activity against fermenting C. glabrata – glucose medium, OD600, powder samples, set 3, dose response (AID 623967). The following applies: Candida glabrata growth in glucose medium, OD600, 48 h; at 3 µM (top of the series). The method in brief: (§1)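 material = Candida glabrata cells | medium = CSM-glucose medium | dosing = test compounds delivered into wells by pin transfer | incubation = 48 h growth exposure at 30 °C, static, humidified | detection = optical density at 600 nm | measure = fungal growth inhibition as decrease in OD600 signal | controls = amphotericin B at 10 µM as positive control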
Consider `CCOC(=O)N1C(=O)C2(CCCCC2)N(c2cccc(C)c2)C1=S`, for which the activity change, negative = inhibition was -8.41% (inactive).
For the compound `CCOC(=O)N1C(=O)C2(CCCCC2)N(c2ccc(C)cc2)C1=S`, the activity change, negative = inhibition was -11.3% (inactive) and -13.1% (inactive).
Turning to `CCOC(=O)N1C(=O)C2(CCCCC2)N(c2ccc(Cl)cc2)C1=S`, the activity change, negative = inhibition was -9.79% (inactive).
Same read-out and setting: to `CCOC(=O)N1C(=O)C2(CCCCC2)N(c2ccc(C#N)cc2)C1=S` belongs -6.49% (inactive).
The same measure, in the same setting: to `CCOC(=O)N1C(=O)C2(CCCCC2)N(c2ccc(F)cc2)C1=S` belongs -12.7% (inactive); to `C/C=C/[C@@H]1[C@H]2C[C@@H](C)CC[C@@H]2C(C)=C[C@H]1C(=O)c1c(O)c(-c2ccc(O)cc2)c[nH]c1=O`, -1.31% (inactive).
Consider `CCOC(=O)N1C(=O)C2(CCCCC2)N(c2ccccc2)C1=S`, for which the activity change, negative = inhibition is -11.4% (inactive).

In another test the test system is Candida glabrata growth in glucose medium, OD600, 48 h. The test is described as above.
Settings: not given
The essentials: as §1
For `CC1/C=C/C=C\C=C\C=C\C=C\C=C\C=C\C(O[C@H]2OC(C)C(O)C(N)C2O)CC2OC(O)(CC(O)CC(O)C(O)CCC(O)CC(O)CC(=O)OC(C)C(C)C1O)CC(O)C2C(=O)O` (stereo partly drawn), the AC50 is 1220 nM.
